This is an account of results in ChEMBL document CHEMBL5137066, “Discovery of BLU-945, a Reversible, Potent, and Wild-Type-Sparing Next-Generation EGFR Mutant Inhibitor for Treatment-Resistant Non-Small-Cell Lung Cancer” (J Med Chem, 2022).

Some results are limits rather than exact numbers.

Data set [1] can be described thus: Oral bioavailability in Sprague-Dawley rat at 5 mg/kg. It is filed as ADME, organism-based. Conditions: in vivo. In outline: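 Sprague–Dawley rats (n = 3) received 1 mg/kg IV and 5 mg/kg PO. IV vehicle was 10% DMSO/10% solutol/80% (20% HP-β-CD). PO vehicle was a suspension in 20% solutol in 0.5% MC in water, or a solution matching the IV vehicle, depending on compound.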

Data set [2] in a line: Clearance in Sprague-Dawley rat at 1 mg/kg, iv. It is filed as ADME, organism-based. Conditions: in vivo. In outline: (§1)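 Sprague–Dawley rats (n = 3), single IV bolus of 1 mg/kg in 10% DMSO, 10% solutol, 80% of a 20% HP-β-CD solution (in water or in saline, depending on compound). Clearance is plasma clearance after the IV bolus.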
The nature of data set [3]: Intrinsic clearance in human liver microsomes. Type of data set: ADME, Microsome. Conditions: for Microsomal intrinsic clearance: microsomes.
Data set [4] can be described thus: Half life in Sprague-Dawley rat at 1 mg/kg, iv. It is filed as ADME, organism-based. The note with it: in vivo. In outline: as §1
A short description of data set [5]: Inhibition of N-terminal GST tagged recombinant human EGFR ex19del (746 to 750)/ L858R/C790S (668 to end residues) triple mutant expressed in baculovirus infected Sf9 insect cells expression system using 5-FAM-EEPLYINSFPAKKK-CONH peptide as substrate preincubated for 10 mins followed by peptide substrate addition in presence of ATP.
The target in data set [6] is T1, Epidermal growth factor receptor (Homo sapiens, UniProt P00533, L858R/T790M). The data set can be described thus: Inhibition of N-terminal GST tagged recombinant human EGFR L858R/T790M (669 to end residues) double mutant expressed in baculovirus infected Sf9 insect cells expression system using 5-FAM-EEPLYINSFPAKKK-CONH peptide as substrate preincubated for 10 mins followed by peptide substrate addition in presence of ATP.

Data set [7] deals with T1, Epidermal growth factor receptor. Nature of the data set: Inhibition of EGF stimulated EGFR L858R/T790M double mutant phosphorylation in human NCI-H1975 cells preincubated for 4 to 5 hrs followed by EGF stimulation for 10 mins by AlphaLISA method. It is filed as cell-based. (In general: Alpha assays give light when donor and acceptor beads are brought close together.)

Data set [8] is described as follows: Inhibition of N-terminal GST tagged recombinant human EGFR L858R/T790M/C790S (668 to end residues) triple mutant expressed in baculovirus infected Sf9 insect cells using 5-FAM-EEPLYINSFPAKKK-CONH peptide as substrate preincubated for 10 mins followed by peptide substrate addition in presence of ATP.
The target of data set [9] is T2, Epidermal growth factor receptor (Homo sapiens, UniProt P00533). Nature of the data set: Inhibition of N-terminal GST tagged recombinant wild type human EGFR expressed in baculovirus infected Sf9 insect cells expression system using 5-FAM-EEPLYINSFPAKKK-CONH peptide as substrate preincubated for 10 mins followed by peptide substrate addition in presence of ATP.

The target of data set [10] is T2, Epidermal growth factor receptor. Nature of the data set: Inhibition of wild type EGFR in human A-431 cells preincubated for 4 to 5 hrs followed by EGF stimulation for 10 mins by AlphaLISA method. It is filed as cell-based.
Data set [11] can be described thus: Efflux ratio of apparent permeability in MDCK-MDR1 cells. The note with it: dog. Type of data set: ADME, cell-based, Canis lupus familiaris.
Data set [12] in a line: Intrinsic clearance in cynomolgus monkey hepatocytes assessed per million cells. It is filed as ADME, cell-based, Macaca fascicularis, Hepatocyte. In outline: (§2)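 Intrinsic clearance measured in isolated hepatocytes of each species, expressed in μL/min/million cells.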
A short description of data set [13]: Intrinsic clearance in human hepatocytes assessed per million cells. Type of data set: ADME, cell-based, Hepatocyte. In outline: as §2
Data set [14] is described as follows: Intrinsic clearance in cynomolgus monkey liver microsomes in presence of NADPH. Type of data set: ADME, Macaca fascicularis, Microsome. In outline:
(§3)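 Intrinsic clearance measured in isolated liver microsomes of each species with NADPH, expressed in μL/min/mg.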
On the technique in general: Microsomes from liver hold many membrane-bound enzymes, among them those of drug oxidation.

Data set [15] can be described thus: Apparent permeability across apical to basolateral side in MDCK-MDR1 cells. Type of data set: ADME, cell-based, Canis lupus familiaris. The note with it: dog.
Data set [16] is described as follows: Intrinsic clearance in human liver microsomes in presence of NADPH. Type of data set: ADME, Microsome. In outline:
as §3

T1 sequence (P00533 25-1210 T790M/L858R limits assumed): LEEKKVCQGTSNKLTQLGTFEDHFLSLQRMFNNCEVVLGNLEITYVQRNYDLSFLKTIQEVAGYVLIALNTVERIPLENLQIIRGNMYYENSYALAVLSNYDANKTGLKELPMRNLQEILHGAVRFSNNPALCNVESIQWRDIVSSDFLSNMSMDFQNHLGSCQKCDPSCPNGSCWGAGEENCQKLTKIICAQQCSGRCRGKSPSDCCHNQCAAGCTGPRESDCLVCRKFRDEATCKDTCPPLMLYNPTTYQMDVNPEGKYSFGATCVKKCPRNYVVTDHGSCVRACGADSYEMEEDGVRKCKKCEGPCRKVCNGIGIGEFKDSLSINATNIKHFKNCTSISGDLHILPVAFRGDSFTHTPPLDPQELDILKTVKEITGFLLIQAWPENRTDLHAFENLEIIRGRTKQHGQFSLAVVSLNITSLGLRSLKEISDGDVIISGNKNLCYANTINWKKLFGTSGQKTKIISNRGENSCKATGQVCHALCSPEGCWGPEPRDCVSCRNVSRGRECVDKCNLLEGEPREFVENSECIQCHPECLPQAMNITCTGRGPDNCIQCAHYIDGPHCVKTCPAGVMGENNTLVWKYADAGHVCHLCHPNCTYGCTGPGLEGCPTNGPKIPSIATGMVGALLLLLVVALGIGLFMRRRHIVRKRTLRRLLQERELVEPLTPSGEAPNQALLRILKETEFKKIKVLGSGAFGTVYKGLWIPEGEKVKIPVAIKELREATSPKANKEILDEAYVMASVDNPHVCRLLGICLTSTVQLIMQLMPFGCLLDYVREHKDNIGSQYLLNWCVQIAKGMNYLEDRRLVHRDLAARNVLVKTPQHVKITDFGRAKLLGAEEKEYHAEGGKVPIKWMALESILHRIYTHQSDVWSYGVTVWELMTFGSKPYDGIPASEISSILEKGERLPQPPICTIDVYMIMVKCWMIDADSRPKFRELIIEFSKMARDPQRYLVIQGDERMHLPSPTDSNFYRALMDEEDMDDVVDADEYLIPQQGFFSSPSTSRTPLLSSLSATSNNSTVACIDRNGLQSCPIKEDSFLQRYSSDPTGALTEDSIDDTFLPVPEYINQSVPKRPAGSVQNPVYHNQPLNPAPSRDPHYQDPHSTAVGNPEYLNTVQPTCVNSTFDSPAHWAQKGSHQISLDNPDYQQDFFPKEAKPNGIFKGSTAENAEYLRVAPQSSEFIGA
T2 sequence (P00533 whole entry): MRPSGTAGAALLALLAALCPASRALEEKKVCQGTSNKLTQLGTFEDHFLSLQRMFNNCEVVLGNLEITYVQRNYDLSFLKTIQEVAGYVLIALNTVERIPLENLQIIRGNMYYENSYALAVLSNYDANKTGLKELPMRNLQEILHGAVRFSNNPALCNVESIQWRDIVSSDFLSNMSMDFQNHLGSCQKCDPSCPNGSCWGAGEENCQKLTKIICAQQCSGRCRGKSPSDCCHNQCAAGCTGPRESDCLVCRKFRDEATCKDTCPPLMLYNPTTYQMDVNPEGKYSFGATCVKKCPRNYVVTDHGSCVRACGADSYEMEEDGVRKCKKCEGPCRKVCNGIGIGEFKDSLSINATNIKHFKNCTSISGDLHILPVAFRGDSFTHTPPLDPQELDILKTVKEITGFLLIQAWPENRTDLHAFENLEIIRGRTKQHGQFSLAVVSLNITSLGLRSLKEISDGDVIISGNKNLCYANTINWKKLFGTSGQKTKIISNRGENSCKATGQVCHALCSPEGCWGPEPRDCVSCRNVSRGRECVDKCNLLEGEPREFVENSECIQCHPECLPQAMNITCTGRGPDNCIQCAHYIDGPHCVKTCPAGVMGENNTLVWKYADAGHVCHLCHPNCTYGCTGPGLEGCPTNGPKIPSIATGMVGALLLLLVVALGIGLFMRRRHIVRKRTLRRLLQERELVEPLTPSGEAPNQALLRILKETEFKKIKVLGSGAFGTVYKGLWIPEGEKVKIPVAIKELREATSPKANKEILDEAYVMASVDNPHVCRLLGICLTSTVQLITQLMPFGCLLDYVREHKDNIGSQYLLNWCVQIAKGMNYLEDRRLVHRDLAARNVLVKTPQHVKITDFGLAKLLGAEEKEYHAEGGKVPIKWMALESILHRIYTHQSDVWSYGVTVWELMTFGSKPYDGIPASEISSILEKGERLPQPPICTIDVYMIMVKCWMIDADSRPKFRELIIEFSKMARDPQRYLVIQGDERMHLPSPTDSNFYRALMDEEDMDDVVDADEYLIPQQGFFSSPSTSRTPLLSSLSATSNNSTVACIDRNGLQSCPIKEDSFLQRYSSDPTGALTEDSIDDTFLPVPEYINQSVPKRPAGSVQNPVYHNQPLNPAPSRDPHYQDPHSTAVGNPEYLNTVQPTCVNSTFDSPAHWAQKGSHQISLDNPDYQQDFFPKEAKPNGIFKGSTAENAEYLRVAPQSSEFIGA

Regarding `CC(C)c1cnc(N2CC(CS(C)(=O)=O)C2)c2cnc(Nc3ccnc(N4CC[C@@H](O)[C@@](C)(F)C4)n3)cc12`, the F in data set [1] turned out to be 2%. Besides, the clearance in [2] is 67 mL/min/kg. In data set [3], this molecule gave a Microsomal intrinsic clearance of 9.6 µL/min/mg. The molecule further had a half-life in data set [4] of 1.6 h.
For the molecule `COC1CN(c2ncc(C(C)C)c3cc(Nc4ccnc(N5CC[C@@H](O)[C@@](C)(F)C5)n4)ncc23)C1`, the IC50 in data set [5] came out at 6.3 nM; in [6], 3.4 nM; in data set [7] it was 24 nM; in data set [8], 7.2 nM. This molecule also came in with a Microsomal intrinsic clearance in [3] of 91 µL/min/mg.
As to `CC(C)c1cnc(N2CC(C#N)C2)c2cnc(Nc3ccnc(N4CC[C@@H](O)[C@@](C)(F)C4)n3)cc12`, the IC50 was found to be 4.8 nM in [5], 3400 nM in data set [9], 17 nM in [7] and 5.3 nM in data set [8]. Moreover, the Microsomal intrinsic clearance in [3] is 85 µL/min/mg.
For the molecule `CNc1ncc(C(C)C)c2cc(Nc3ccnc(N4CC[C@@H](O)[C@@H](F)C4)n3)ncc12`, the IC50 in data set [6] is 50 nM; in [9], greater than 10000 nM; in [7] it was 67 nM; in data set [10], greater than 25000 nM; in data set [8] it was 46 nM. Moreover, in data set [3] (liver microsomes, read-out: CLH), the microsomal CLint came to 19.1 µL/min/mg.
As for `CC(C)c1cnc(N2CC(O)C2)c2cnc(Nc3ccnc(N4CC[C@@H](O)[C@@](C)(F)C4)n3)cc12`, the IC50 stood at 8.1 nM in [5]; 3.6 nM in [6]; 5520 nM in [9]; 41 nM in [7]; 11 nM in [8]. For the same molecule, in data set [3], the Microsomal intrinsic clearance came to 43 µL/min/mg.
Regarding `CC[C@]1(F)CN(c2nccc(Nc3cc4c(C(C)C)ccc(N5C[C@H](CS(C)(=O)=O)[C@H]5C)c4cn3)n2)CC[C@H]1O`, the efflux ratio in [11] came to 4. Moreover, the CLH came to 204 uL/min/10^6 cells in data set [12], 48 µL/min in [13], 192 µL/min/mg in data set [14] and 5.9 µL/min/mg in data set [16]. The IC50 in data set [6] amounted to 0.5 nM; in [9], 761 nM; in data set [7], 1.8 nM; in data set [10], 709 nM; in data set [8], 0.4 nM. Further, the Papp in [15] is 6 10^-6 cm/s.
On to `CC(C)c1ncc(N2C[C@H](O)[C@H]2C)c2cnc(Nc3ccnc(N4CC[C@@H](O)[C@@](C)(F)C4)n3)cc12`, for which the IC50 in [5] stood at 8.1 nM; in data set [6], 1.8 nM; in data set [9], 4190 nM; in [7] it was 13 nM; in [8], 10 nM. Also, the Microsomal intrinsic clearance in data set [3] came to 45 µL/min/mg.
Regarding `COCC1CN(c2ncc(C(C)C)c3cc(Nc4ccnc(N5CC[C@@H](O)[C@@](C)(F)C5)n4)ncc23)C1`, the IC50 in data set [5] was found to be 24 nM; in [6], 11 nM; in data set [7], 40 nM; in data set [8], 25 nM.
For the molecule `CNC(=O)c1cnc(Nc2ccnc(N3CC[C@@H](O)[C@@H](F)C3)n2)cc1NC(C)C`, the IC50 in data set [6] was 99 nM; in data set [9], greater than 10000 nM; in data set [7], 420 nM; in data set [10], greater than 25000 nM; in data set [8] it was 105 nM. Further, the Microsomal intrinsic clearance in data set [3] was 9.1 µL/min/mg.
`CC(C)c1cnc(N2CCC2)c2cnc(Nc3ccnc(N4CC[C@@H](O)[C@@](C)(F)C4)n3)cc12`: the IC50 in data set [5] amounted to 9.1 nM; in data set [6] it was 2.1 nM; in data set [7], 20 nM; in data set [10], 8670 nM; in data set [8] it was 12 nM. The molecule also returned a Microsomal intrinsic clearance in data set [3] of 106 µL/min/mg.
Turning to `CC(C)c1cnc(N2C[C@H](CS(C)(=O)=O)[C@H]2C)c2cnc(Nc3ccnc(N4CC[C@@H](O)[C@@](C)(F)C4)n3)cc12`, in [11], the efflux ratio worked out at 16. The IC50 in [6] was determined as 0.2 nM; in data set [9], 270 nM; in data set [7] it was 1.7 nM; in data set [10] it was 781 nM. In data set [15], the Papp is recorded as 5 10^-6 cm/s.
Molecule `CC(C)c1cnc(N2CC(C(=O)N(C)C)C2)c2cnc(Nc3ccnc(N4CC[C@@H](O)[C@@](C)(F)C4)n3)cc12` had a Microsomal intrinsic clearance in [3] of 102 µL/min/mg.
In the case of `CC(C)c1cnc(N2CC[C@@H]2C)c2cnc(Nc3ccnc(N4CC[C@@H](O)[C@@](C)(F)C4)n3)cc12`, the IC50 in data set [5] worked out at 110 nM; in [6] it was 106 nM; in data set [7], 210 nM; in data set [8] it was 113 nM.
`CNC(=O)c1cnc(Nc2ccnc(N3CCC(O)CC3)n2)cc1NC(C)C`: the IC50 in [6] was 290 nM; in [9], greater than 10000 nM; in data set [7], 914 nM; in data set [10] it was greater than 25000 nM; in data set [8] it was 266 nM. Moreover, the Microsomal intrinsic clearance in data set [3] worked out at 4 µL/min/mg.
In data set [1], `CC(C)c1ccc(N2CC(CS(C)(=O)=O)C2)c2cnc(Nc3ccnc(N4CC[C@@H](O)[C@@](C)(F)C4)n3)cc12` gave an F of 85%. For the same molecule, the clearance in data set [2] came to 20 mL/min/kg. Further, in data set [15], the Papp is 17 10^-6 cm/s. The molecule also had a half-life in [4] of 3 h.
For the molecule `CC(C)c1cnc(N2CC[C@H]2C)c2cnc(Nc3ccnc(N4CC[C@@H](O)[C@@](C)(F)C4)n3)cc12`, the half-maximal inhibitory concentration (IC50) in data set [5] was determined as 0.8 nM; in data set [6] it was 0.3 nM; in data set [9] it was 7290 nM; in data set [7] it was 7 nM; in data set [10], 9960 nM. For the same molecule, the Microsomal intrinsic clearance in data set [3] was 80 µL/min/mg.
For the molecule `CC(C)c1cnc(N2C[C@H](O)[C@H]2C)c2cnc(Nc3ccnc(N4CC[C@@H](O)[C@@](C)(F)C4)n3)cc12`, in [3], the Microsomal intrinsic clearance stood at 25 µL/min/mg.
Consider `CC(C)c1ncc(N2CC[C@H]2C)c2cnc(Nc3ccnc(N4CC[C@@H](O)[C@@](C)(F)C4)n3)cc12`, for which the IC50 is 6 nM in data set [5]; 2.2 nM in data set [6]; 3420 nM in data set [9]; 23 nM in data set [7]; 9 nM in data set [8]. The Microsomal intrinsic clearance in data set [3] was determined as 159 µL/min/mg.
Take `CC(C)c1nnc(N2CC[C@H]2C)c2cnc(Nc3ccnc(N4CC[C@@H](O)[C@@](C)(F)C4)n3)cc12`: the IC50 in data set [5] turned out to be 9.6 nM; in [6], 16 nM; in data set [9], 8170 nM; in data set [7], 25 nM; in data set [8] it was 12.7 nM. The Microsomal intrinsic clearance in data set [3] is 96 µL/min/mg.
As to `CC(C)c1cnc(N2CCCC2)c2cnc(Nc3ccnc(N4CC[C@@H](O)[C@@](C)(F)C4)n3)cc12`, the IC50 in data set [5] was determined as 23 nM; in data set [7], 52 nM; in data set [8], 21.5 nM. Besides, the Microsomal intrinsic clearance in [3] is 65 µL/min/mg.
For the molecule `CNC(=O)C1CN(c2ncc(C(C)C)c3cc(Nc4ccnc(N5CC[C@@H](O)[C@@](C)(F)C5)n4)ncc23)C1`, the IC50 in [5] was 3.4 nM; in [6] it was 1 nM; in data set [7], 32 nM; in [8], 1.1 nM.
Turning to `CNc1ncc(C(C)C)c2cc(Nc3ccnc(N4CC[C@@H](O)[C@@](C)(F)C4)n3)ncc12`, the Microsomal intrinsic clearance in data set [3] is 31 µL/min/mg.
`CC(C)c1ccc(N2C[C@H](O)[C@H]2C)c2cnc(Nc3ccnc(N4CC[C@@H](O)[C@@](C)(F)C4)n3)cc12`: the IC50 was 5.5 nM in data set [5]; 0.5 nM in [6]; 2220 nM in [9]; 19 nM in [7]; 7.5 nM in [8]. The same molecule had a Microsomal intrinsic clearance in data set [3] of 17 µL/min/mg.

What is called clearance is a measure of how efficiently the substance is removed, as volume per time. As a reminder, the half-life is the time in which the quantity being followed falls by half. In general, IC50 refers to the midpoint of a concentration-inhibition curve. The term efflux ratio denotes a quotient of directional permeabilities that is used to spot active efflux.
